Experimental data as given in ChEMBL document CHEMBL4257503, “N-Acetyl-3-aminopyrazoles block the non-canonical NF-kB cascade by selectively inhibiting NIK” (Medchemcomm, 2018).

Columns and labels:
[1] = molecular target: T1, Inhibitor of nuclear factor kappa-B kinase subunit epsilon (Homo sapiens, UniProt Q14164); assay: Inhibition of recombinant human full-length N-terminal GST-fused/His6-tagged IKKepsilon (M1 to V716 residues) expressed in Sf9 insect cells using ERLLDDRHDSGLDSMKDEE peptide as substrate measured after 60 mins by ADP-Glo kinase assay
T1 sequence (Q14164 whole entry): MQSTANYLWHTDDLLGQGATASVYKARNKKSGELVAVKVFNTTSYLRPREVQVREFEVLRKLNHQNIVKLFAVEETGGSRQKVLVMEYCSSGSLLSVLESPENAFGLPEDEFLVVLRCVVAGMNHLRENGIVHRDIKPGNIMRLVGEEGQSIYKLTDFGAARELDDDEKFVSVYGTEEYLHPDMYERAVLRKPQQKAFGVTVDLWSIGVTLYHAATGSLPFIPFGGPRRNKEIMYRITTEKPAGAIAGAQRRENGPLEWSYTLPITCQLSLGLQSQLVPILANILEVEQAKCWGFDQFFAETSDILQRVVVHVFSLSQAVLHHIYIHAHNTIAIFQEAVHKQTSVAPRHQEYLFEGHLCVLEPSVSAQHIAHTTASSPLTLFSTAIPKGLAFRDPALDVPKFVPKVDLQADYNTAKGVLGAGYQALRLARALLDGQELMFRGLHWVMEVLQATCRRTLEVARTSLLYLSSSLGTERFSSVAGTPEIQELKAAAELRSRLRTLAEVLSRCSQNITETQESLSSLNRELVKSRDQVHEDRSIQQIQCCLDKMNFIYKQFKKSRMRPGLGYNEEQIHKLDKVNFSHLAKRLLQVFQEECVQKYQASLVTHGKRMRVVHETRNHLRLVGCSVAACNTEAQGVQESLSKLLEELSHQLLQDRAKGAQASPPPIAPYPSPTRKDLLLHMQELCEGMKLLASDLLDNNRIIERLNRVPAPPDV

[2] = molecular target: T2, Inhibitor of nuclear factor kappa-B kinase subunit beta (Homo sapiens, UniProt O14920); assay: Inhibition of recombinant human full-length N-terminal GST-fused/His6-tagged IKKbeta (M1 to S756 residues) expressed in Sf9 insect cells using ERLLDDRHDSGLDSMKDEE peptide as substrate measured after 60 mins by ADP-Glo kinase assay
T2 sequence (O14920 whole entry): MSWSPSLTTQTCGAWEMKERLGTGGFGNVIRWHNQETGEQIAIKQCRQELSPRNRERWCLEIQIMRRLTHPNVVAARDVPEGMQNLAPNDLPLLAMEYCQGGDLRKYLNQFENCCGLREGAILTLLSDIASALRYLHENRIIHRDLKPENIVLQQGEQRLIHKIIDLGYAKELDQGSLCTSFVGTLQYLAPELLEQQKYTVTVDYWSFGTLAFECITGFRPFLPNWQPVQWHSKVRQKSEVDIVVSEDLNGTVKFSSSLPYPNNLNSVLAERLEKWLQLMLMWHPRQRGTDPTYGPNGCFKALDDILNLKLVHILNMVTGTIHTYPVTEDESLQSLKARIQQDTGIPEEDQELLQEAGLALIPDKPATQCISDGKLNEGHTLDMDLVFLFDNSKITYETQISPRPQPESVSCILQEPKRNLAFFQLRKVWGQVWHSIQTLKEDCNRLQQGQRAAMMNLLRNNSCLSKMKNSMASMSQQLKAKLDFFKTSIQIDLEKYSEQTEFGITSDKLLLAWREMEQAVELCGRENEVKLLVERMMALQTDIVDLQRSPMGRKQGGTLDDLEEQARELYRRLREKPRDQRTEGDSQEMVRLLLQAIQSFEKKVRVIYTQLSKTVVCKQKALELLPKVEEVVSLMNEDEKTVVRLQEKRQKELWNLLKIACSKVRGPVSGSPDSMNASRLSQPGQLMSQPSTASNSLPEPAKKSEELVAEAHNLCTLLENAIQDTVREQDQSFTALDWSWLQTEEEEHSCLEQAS

[3] = molecular target: Mitogen-activated protein kinase kinase kinase 14 (Homo sapiens, UniProt Q99558); assay: Inhibition of recombinant human full-length N-terminal GST-fused/His6-tagged NIK (M1 to P947 residues) expressed in Sf9 insect cells using AKDVDQGSLCTSFVGTLQY peptide as substrate measured after 60 mins by ADP-Glo kinase assay
[4] = molecular target: T3, Inhibitor of nuclear factor kappa-B kinase subunit alpha (Homo sapiens, UniProt O15111); assay: Inhibition of recombinant full length human His-tagged IKKalpha expressed in baculovirus expression system using ERLLDDRHDSGLDSMKDEE peptide as substrate measured after 60 mins by ADP-Glo kinase assay
T3 sequence (O15111 whole entry): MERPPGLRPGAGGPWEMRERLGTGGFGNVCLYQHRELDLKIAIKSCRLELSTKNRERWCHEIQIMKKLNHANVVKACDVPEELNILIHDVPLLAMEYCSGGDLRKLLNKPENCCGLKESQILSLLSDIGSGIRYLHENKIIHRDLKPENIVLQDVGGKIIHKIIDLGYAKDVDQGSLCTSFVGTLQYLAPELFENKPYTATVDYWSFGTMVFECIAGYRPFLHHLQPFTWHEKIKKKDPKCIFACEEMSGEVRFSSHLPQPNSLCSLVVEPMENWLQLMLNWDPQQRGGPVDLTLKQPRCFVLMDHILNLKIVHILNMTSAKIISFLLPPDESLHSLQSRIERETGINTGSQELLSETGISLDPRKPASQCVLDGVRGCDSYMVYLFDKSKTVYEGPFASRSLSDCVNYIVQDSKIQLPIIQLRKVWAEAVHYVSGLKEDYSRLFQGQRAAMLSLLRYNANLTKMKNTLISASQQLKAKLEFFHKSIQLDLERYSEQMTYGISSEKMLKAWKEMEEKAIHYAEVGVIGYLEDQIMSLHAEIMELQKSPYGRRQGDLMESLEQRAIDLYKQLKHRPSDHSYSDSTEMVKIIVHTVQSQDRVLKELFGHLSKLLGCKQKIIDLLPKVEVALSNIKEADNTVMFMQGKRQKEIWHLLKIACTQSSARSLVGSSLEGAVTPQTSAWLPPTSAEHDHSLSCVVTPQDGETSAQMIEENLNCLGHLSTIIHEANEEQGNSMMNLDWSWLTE
How it was run: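 Recombinant human IKKα, peptide substrate 100 µM, enzyme 8 ng/µL, ATP 1 µM in Tris-HCl pH 7.5 buffer with MgCl2, MnCl2, DTT, Na3VO4, BSA; 25°C, 60 min; ADP-Glo luminescence. Ten concentrations 0.005–100 µM; IC50 by nonlinear regression; means ± SD of three independent experiments.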

Chain of Mitogen-activated protein kinase kinase kinase 14 (Q99558 whole entry, the tested form may be a part): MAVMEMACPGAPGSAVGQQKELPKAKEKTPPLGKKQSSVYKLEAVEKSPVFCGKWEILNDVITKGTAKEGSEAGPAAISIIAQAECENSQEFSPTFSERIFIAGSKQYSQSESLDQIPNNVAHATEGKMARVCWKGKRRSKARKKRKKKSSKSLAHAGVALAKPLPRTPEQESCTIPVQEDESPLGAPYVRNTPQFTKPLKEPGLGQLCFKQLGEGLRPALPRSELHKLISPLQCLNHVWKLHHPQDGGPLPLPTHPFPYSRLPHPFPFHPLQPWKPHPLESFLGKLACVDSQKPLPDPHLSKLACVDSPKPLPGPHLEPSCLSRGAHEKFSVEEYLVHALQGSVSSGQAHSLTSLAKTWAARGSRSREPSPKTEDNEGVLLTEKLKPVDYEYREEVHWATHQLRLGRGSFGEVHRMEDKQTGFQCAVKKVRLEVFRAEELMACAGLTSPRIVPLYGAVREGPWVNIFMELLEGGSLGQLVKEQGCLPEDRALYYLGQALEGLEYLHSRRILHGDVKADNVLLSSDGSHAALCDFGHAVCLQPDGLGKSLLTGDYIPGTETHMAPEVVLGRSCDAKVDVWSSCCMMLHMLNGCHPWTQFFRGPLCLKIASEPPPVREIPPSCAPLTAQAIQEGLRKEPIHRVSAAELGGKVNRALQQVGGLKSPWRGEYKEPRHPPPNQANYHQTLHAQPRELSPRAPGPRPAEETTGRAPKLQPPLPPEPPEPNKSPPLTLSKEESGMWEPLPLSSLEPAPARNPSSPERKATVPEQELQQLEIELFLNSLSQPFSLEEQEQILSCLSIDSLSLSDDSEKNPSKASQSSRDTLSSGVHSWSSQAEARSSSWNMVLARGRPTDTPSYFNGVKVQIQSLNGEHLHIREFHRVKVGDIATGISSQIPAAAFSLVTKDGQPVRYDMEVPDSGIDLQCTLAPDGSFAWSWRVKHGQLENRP

| IC50 [1] [µM] | IC50 [2] [µM] | IC50 [3] [µM] | IC50 [4] [µM] | SMILES |
| --- | --- | --- | --- | --- |
| > 100 | > 100 | > 100 | > 100 | Cc1n[nH]c(N)c1-c1ccccc1 |
| 22.9 | 13.6 | > 100 | > 100 | CC(=O)n1nc(C)c(Br)c1N |
| > 100 | > 100 | > 100 | > 100 | Cc1nn(C(=O)C2CC2)c(N)c1-c1ccc(Cl)cc1 |
| > 100 | > 100 | > 100 | > 100 | Cc1nn(C(=O)c2cccnc2)c(N)c1-c1ccc(Cl)c(Cl)c1 |
| > 100 | > 100 | 41 | > 100 | Cc1nn(C(=O)C2CCCC2)c(N)c1-c1ccc(Cl)c(Cl)c1 |
| > 100 | > 100 | > 100 | > 100 | CC(=O)n1nc(C)c(-c2ccc(Cl)cc2)c1N |
| > 100 | > 100 | > 100 | > 100 | Cc1[nH]nc(N)c1-c1cccc(OC(F)(F)F)c1 |
| > 100 | > 100 | > 100 | > 100 | Cc1[nH]nc(N)c1-c1ccc2c(c1)OCO2 |
| > 100 | 60.1 | > 100 | 89.7 | Cc1[nH]nc(N)c1-c1ccc(Br)cc1 |
| > 100 | > 100 | > 100 | 34.9 | Cc1[nH]nc(NC(=O)C(F)(F)F)c1-c1ccc(Cl)c(Cl)c1 |
| > 100 | > 100 | > 100 | > 100 | CC(=O)n1nc(C)c(-c2cccc(C(F)(F)F)c2)c1N |
| > 100 | > 100 | > 100 | > 100 | Cc1nn(C(=O)OC(C)(C)C)c(N)c1-c1ccc(Cl)c(Cl)c1 |
| > 100 | > 100 | > 100 | > 100 | CCNC(=O)n1nc(C)c(-c2ccc(Cl)c(Cl)c2)c1N |
| > 100 | > 100 | > 100 | > 100 | Cc1c(-c2ccc(Cl)c(Cl)c2)c(N)nn1C(=O)C1CCC1 |
| > 100 | 75.7 | > 100 | > 100 | Cc1c(N)n[nH]c1-c1ccc(Cl)c(Cl)c1 |
| > 100 | > 100 | 39.6 | > 100 | CC(=O)n1nc(C)c(-c2ccc(C)c(C)c2)c1N |
| 93.4 | > 100 | > 100 | > 100 | Cc1[nH]nc(N)c1-c1cccc(Cl)c1 |
| > 100 | 50.9 | > 100 | > 100 | Cc1[nH]nc(N)c1-c1ccc(Cl)c(Cl)c1 |
| > 100 | 22.9 | > 100 | > 100 | Cc1[nH]nc(N)c1-c1cc(C(F)(F)F)cc(C(F)(F)F)c1 |
| 15.4 | > 100 | > 100 | > 100 | Cc1[nH]nc(N)c1-c1ccc(OCc2ccccc2)cc1 |
| > 100 | > 100 | > 100 | > 100 | CCCC(=O)n1nc(C)c(-c2ccc(Cl)c(Cl)c2)c1N |
| > 100 | > 100 | > 100 | > 100 | Cc1c(-c2ccc(Cl)c(Cl)c2)c(N)nn1C |
| > 100 | > 100 | > 100 | > 100 | CC(=O)n1nc(N)c(-c2ccc(Cl)c(Cl)c2)c1C |
| > 100 | > 100 | > 100 | > 100 | CC(=O)n1nc(C)c(-c2cccc(Cl)c2)c1N |
| > 100 | > 100 | > 100 | > 100 | CCc1nn(C(C)=O)c(N)c1-c1ccc(Cl)c(Cl)c1 |
| > 100 | 88 | > 100 | > 100 | Cc1[nH]nc(N)c1-c1cccc(Br)c1 |
| > 100 | > 100 | > 100 | > 100 | Cc1c(-c2ccc(Cl)c(Cl)c2)c(N)nn1C(=O)c1cccnc1 |
